In brackets after ≈: the same amount, converted by molar mass. Several values for one entry are separate records, joined by “and”; a condition that tells them apart may be missing. Equal values may be shown once. Activity calls are given as the source filed them. The calls are words filed in the database; no cut-off is given here.
Columns and labels:
Format in all cases: functional
[1] = system: Enterovirus; assay: (§1) In vitro anti-rhinovirus activity was measured as maximum testable levels - highest concentration of compound which causes no apparent effect on the cell monolayers
[2] = system: Enterovirus; assay: as §1; remark: listed apart in the source
[3] = system: Enterovirus; assay: In vitro anti-rhinovirus activity was measured as mean MIC for five serotypes, HRV-1A, -2, -22, -41, and -50
Method in brief: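 Mean of plaque-reduction-assay MICs across five rhinovirus serotypes (HRV-1A, -2, -22, -41, -50), chosen to represent a range of sensitivity to this compound class.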

[4] = system: Enterovirus; assay: Minimum inhibitory concentration against rhinovirus serotype 15; conditions: Enterovirus; read-out: MIC
Method in brief: (§2)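 Rhinovirus minimum inhibitory concentration (MIC) determined in a plaque reduction assay in cell culture, testing each serotype separately.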

[5] = system: Enterovirus; assay: Minimum inhibitory concentration against rhinovirus serotype 1A; method in brief: as §2
[6] = system: Enterovirus; assay: Minimum inhibitory concentration against rhinovirus serotype 1B.; conditions: Enterovirus; read-out: MIC; method in brief: as §2
[7] = system: Enterovirus; assay: Minimum inhibitory concentration against rhinovirus serotype 21.; method in brief: as §2
[8] = system: Enterovirus; assay: Minimum inhibitory concentration against rhinovirus serotype 30; method in brief: as §2
[9] = system: Enterovirus; assay: Minimum inhibitory concentration against rhinovirus serotype 41; method in brief: as §2
[10] = system: Enterovirus; assay: Minimum inhibitory concentration against rhinovirus serotype 50; method in brief: as §2
[11] = system: Enterovirus; assay: Minimum inhibitory concentration against rhinovirus serotype 89; method in brief: as §2
[12] = system: Enterovirus; assay: Concentration required to inhibit 80 percent rhinovirus cell culture
Method in brief: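 MIC80 is the concentration that inhibits 80% of the rhinovirus serotypes tested. It is derived from per-serotype MICs measured by plaque reduction assay.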

[13] = system: Enterovirus; assay: Minimum inhibitory concentration against rhinovirus serotype 1B; method in brief: as §2
[14] = system: Enterovirus; assay: Minimum inhibitory concentration against rhinovirus serotype 86; method in brief: as §2
[15] = system: Enterovirus; assay: Minimum inhibitory concentration against rhinovirus serotype 25; method in brief: as §2
[16] = system: Enterovirus; assay: Minimum inhibitory concentration against rhinovirus serotype 6.; method in brief: as §2
[17] = system: Enterovirus; assay: Minimum inhibitory concentration against rhinovirus serotype 67; method in brief: as §2

Row | SMILES | MIC ([1]; Enterovirus, read-out: MIC) [µM] | MIC [2] [µM] | MIC [3] [µM] | MIC [4] [µM] | MIC [5] [µM] | MIC [7] | MIC ([7]; Enterovirus, read-out: MIC) [µM] | MIC ([8]; Enterovirus, read-out: MIC) [µM] | MIC [9] [µM] | MIC [10] [µM] | MIC [11] | MIC80 [12] [µM] | MIC [16] [µM] | MIC ([17]; Enterovirus, read-out: MIC) [µM] | MIC [1] [µM] | other results
1 | Cc1cc(CCCCCOc2c(Br)cc(C3=NCCO3)cc2[N+](=O)[O-])on1 |  | 1.2 (≈ 0.526 µg/mL) | 1.16 (≈ 0.508 µg/mL) | 0.5 (≈ 0.219 µg/mL) | 0.1 (≈ 0.0438 µg/mL) | 0.6 µM (≈ 0.263 µg/mL) | 0.5 (≈ 0.219 µg/mL) | 0.2 (≈ 0.0877 µg/mL) | 1.6 (≈ 0.701 µg/mL) | 0.2 (≈ 0.0877 µg/mL) | 0.03 µM (≈ 0.0131 µg/mL) | 0.7 (≈ 0.307 µg/mL) |  |  |  | MIC [6]: 0.3 µM (≈ 0.131 µg/mL); MIC [13]: 0.7 µM (≈ 0.307 µg/mL)
2 | Cc1cc(CCCCCOc2c(Cl)cc(C3=NCCO3)cc2Br)on1 |  | 0.6 (≈ 0.257 µg/mL) | 0.61 (≈ 0.261 µg/mL) | 0.4 (≈ 0.171 µg/mL) | 0.04 (≈ 0.0171 µg/mL) | 0.2 µM (≈ 0.0855 µg/mL) | 0.3 (≈ 0.128 µg/mL) | 0.08 (≈ 0.0342 µg/mL) | 1.8 (≈ 0.77 µg/mL) | 0.09 (≈ 0.0385 µg/mL) |  | 0.5 (≈ 0.214 µg/mL) |  |  |  | MIC [14]: 0.02 µM (≈ 0.00855 µg/mL)

More lines, main results first:

Row | MIC ([1]; Enterovirus, read-out: MIC) [µM] | MIC [2] [µM] | MIC [3] [µM] | MIC [4] [µM] | MIC [5] [µM] | MIC [7] | MIC ([7]; Enterovirus, read-out: MIC) [µM] | MIC ([8]; Enterovirus, read-out: MIC) [µM] | MIC [9] [µM] | MIC [10] [µM] | MIC [11] | MIC80 [12] [µM] | MIC [16] [µM] | MIC ([17]; Enterovirus, read-out: MIC) [µM] | MIC [1] [µM] | SMILES | other results
3 | 12.4 (≈ 5.02 µg/mL) |  |  |  |  |  |  |  |  |  |  |  |  |  |  | Cc1cc(CCCCCOc2c(Cl)cc(C3=NCCO3)cc2C(C)(C)C)on1 | 
4 |  | 2.7 (≈ 0.946 µg/mL) | 2.69 (≈ 0.942 µg/mL) | 0.5 (≈ 0.175 µg/mL) | 0.13 (≈ 0.0455 µg/mL) |  | 0.08 (≈ 0.028 µg/mL) |  | 2.3 (≈ 0.806 µg/mL) | 0.1 (≈ 0.035 µg/mL) |  | 1.9 (≈ 0.666 µg/mL) | 1.1 (≈ 0.385 µg/mL) | 0.12 (≈ 0.042 µg/mL) |  | Cc1cc(CCCCCOc2c(F)cc(C3=NCCO3)cc2F)on1 | MIC [15]: 6.6 µM (≈ 2.31 µg/mL); MIC [8]: 0.5 µM and 0.2 µM; MIC [17]: 0.1 µM (≈ 0.035 µg/mL)
5 | 33.4 (≈ 12.5 µg/mL) | 7.7 (≈ 2.88 µg/mL) | 9.9 (≈ 3.71 µg/mL) | 0.6 (≈ 0.225 µg/mL) | 6.2 (≈ 2.32 µg/mL) |  | 13.4 (≈ 5.02 µg/mL) |  | 12.6 (≈ 4.72 µg/mL) |  |  | 13.4 (≈ 5.02 µg/mL) |  | 14.7 (≈ 5.5 µg/mL) | 16.7 (≈ 6.25 µg/mL) | COc1cc(C2=NCCO2)cc(OC)c1OCCCCCc1cc(C)no1 | 
6 | 9.9 (≈ 3.11 µg/mL) | 5.2 (≈ 1.63 µg/mL) | 5.16 (≈ 1.62 µg/mL) | 1.5 (≈ 0.472 µg/mL) | 1.1 (≈ 0.346 µg/mL) | inactive | 1.2 (≈ 0.377 µg/mL) | 0.3 (≈ 0.0943 µg/mL) | 15 (≈ 4.72 µg/mL) |  | inactive | 7 (≈ 2.2 µg/mL) | 0.9 (≈ 0.283 µg/mL) | 0.4 (≈ 0.126 µg/mL) | 7 (≈ 2.2 µg/mL) | Cc1cc(CCCCCOc2ccc(C3=NCCO3)cc2)on1 | MIC ([16]; Enterovirus, read-out: MIC): 0.7 µM (≈ 0.22 µg/mL)
